Converted amounts (≈) assume the structure as drawn.
Key:
[1] = system: Pseudomonas aeruginosa; assay: In vitro antibacterial activity against gram negative Pseudomonas aeruginosa UI-18.; assay type: functional
[2] = system: Escherichia coli; assay: In vivo potency against acute systemic infection in mouse caused by Escherichia coli Vogel on oral administration by gavage.; assay type: functional; settings: read-out: PD50
Outline: (§1)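 Acute systemic mouse infection. A single oral dose was given by gavage at the time of challenge. Potency is reported as the median protective dose (PD50, mg/kg), determined by earlier published methods.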

[3] = Solubility (at pH 4); assay type: physicochemical; settings: buffer; for solubility: read-out: S
Outline: (§2)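 Solubility was measured either from HPLC peak areas at equilibrium or by a conventional weight-per-volume method. All solutions were held for 24 h before measurement.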

[4] = Solubility (at pH 7.4); assay type: physicochemical; settings: buffer, read-out: S; outline: as §2
[5] = system: Enterococcus faecalis; assay: In vitro antibacterial activity against gram positive Enterococcus faecalis MGH-2.; assay type: functional
[6] = system: Providencia rettgeri; assay: In vitro antibacterial activity against gram negative Providencia rettgeri M-1771.; assay type: functional
[7] = system: Staphylococcus aureus; assay: In vitro antibacterial activity against gram positive Staphylococcus aureus UC76.; assay type: functional
[8] = system: Enterobacter cloacae; assay: In vitro antibacterial activity against gram negative Enterobacter cloacae MA 2646.; assay type: functional
[9] = system: Mus musculus; assay: In vivo potency against acute systemic infection in mouse caused by Streptococcus pyogenes C-203 on subcutaneous injection; assay type: functional; settings: sc, read-out: PD50
Outline: (§3)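 Acute systemic mouse infection. A single subcutaneous dose was injected at the time of challenge. Potency is reported as the median protective dose (PD50, mg/kg), determined by earlier published methods.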

[10] = system: Mus musculus; assay: In vivo potency against acute systemic infection in mouse caused by Pseudomonas aeruginosa. UI-18. on subcutaneous injection.; assay type: functional; settings: sc, read-out: PD50; outline: as §3
[11] = Solubility (in 0.1 N HCl); assay type: physicochemical; settings: read-out: S; outline: as §2
[12] = system: Streptococcus pneumoniae; assay: In vitro antibacterial activity against gram positive Streptococcus pneumoniae SV-1.; assay type: functional
[13] = system: Streptococcus pneumoniae; assay: In vivo potency against acute systemic infection in mouse caused by Streptococcus pneumoniae SV-1 on subcutaneous injection.; assay type: functional; settings: sc, read-out: PD50; outline: as §3
[14] = system: Mus musculus; assay: In vivo potency against acute systemic infection in mouse caused by Pseudomonas aeruginosa UI-18 on oral administration by gavage.; assay type: functional; settings: read-out: PD50; outline: as §1
[15] = system: Streptococcus pyogenes; assay: In vitro antibacterial activity against gram positive Streptococcus pyogenes C-203.; assay type: functional
[16] = molecular target: DNA gyrase (Escherichia coli) (UniProt P0AES6+P0AES4); assay: In vitro concentration inhibiting DNA gyrase induced cleavage in Escherichia coli H560.; assay type: functional
Outline: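 DNA gyrase test run as described in earlier work. The value is the drug concentration (µg/mL) needed to cause DNA cleavage.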

[17] = system: Escherichia coli; assay: In vivo potency against acute systemic infection in mouse caused by Escherichia coli vogel on subcutaneous injection.; assay type: functional; settings: sc, read-out: PD50; outline: as §3
[18] = system: Klebsiella pneumoniae; assay: In vitro antibacterial activity against gram negative Klebsiella pneumoniae MGH-2.; assay type: functional
[19] = system: Staphylococcus aureus; assay: In vitro antibacterial activity against gram positive Staphylococcus aureus H-228.; assay type: functional
[20] = system: Streptococcus pneumoniae; assay: In vivo potency against acute systemic infection in mouse caused by Streptococcus pneumoniae SV-1 on oral administration by gavage.; assay type: functional; settings: read-out: PD50; outline: as §1
[21] = system: Escherichia coli; assay: In vitro antibacterial activity against gram negative Escherichia coli Vogel.; assay type: functional
[22] = Aqueous solubility; assay type: physicochemical; settings: water (aqueous); read-out: S; outline: as §2
[23] = system: Mus musculus; assay: In vivo potency against acute systemic infection in mouse caused by Streptococcus pyogenes C-203 on oral administration by gavage; assay type: functional; settings: read-out: PD50; outline: as §1

| SMILES | MIC [1] [µg/mL] | ED50 [2] [mg/kg] | solubility [4] [µg/mL] | MIC [5] [µg/mL] | MIC [6] [µg/mL] | MIC [7] [µg/mL] | MIC [8] [µg/mL] | ED50 [9] [mg/kg] | solubility [11] [µg/mL] | MIC [12] [µg/mL] | ED50 [13] [mg/kg] | MIC [15] [µg/mL] | Cleavage [16] [µg/mL] | ED50 [17] [mg/kg] | MIC [18] [µg/mL] | MIC [19] [µg/mL] | ED50 [20] [mg/kg] | MIC [21] [µg/mL] | solubility [22] [µg/mL] | ED50 [23] [mg/kg] | further results |
| --- | --- | --- | --- | --- | --- | --- | --- | --- | --- | --- | --- | --- | --- | --- | --- | --- | --- | --- | --- | --- | --- |
| C[C@H](N)C(=O)N[C@H]1CCN(c2c(F)c(N)c3c(=O)c(C(=O)O)cn(C4CC4)c3c2F)C1.Cl.O | 1.6 | 5 | 40 | 0.2 | 0.4 | 0.025 | 0.05 | 23 | 2800 | 0.05 | 13 | 0.05 | 2.5 | 2.5 | 0.2 | 0.1 | 17 | 0.05 | 18000 | 6.3 | solubility [3]: 58000 µg/mL; ED50 [10]: 4 mg/kg; ED50 [14]: 9.6 mg/kg |
| NC1CCN(c2nc3c(cc2F)c(=O)c(C(=O)O)cn3-c2ccc(F)cc2F)C1 (stereo not drawn) [TOSUFLOXACIN] | 0.4 (≈ 0.989 µM) | 1 | 100 (≈ 247 µM) | 0.1 (≈ 0.247 µM) | 0.1 (≈ 0.247 µM) | 0.025 (≈ 0.0618 µM) | 0.025 (≈ 0.0618 µM) | 3 | 400 (≈ 989 µM) | 0.025 (≈ 0.0618 µM) | 3 | 0.05 (≈ 0.124 µM) | – | 0.3 | 0.05 (≈ 0.124 µM) | 0.05 (≈ 0.124 µM) | 14 | 0.013 (≈ 0.0322 µM) | 650 (≈ 1610 µM) | 5 | S [3]: 0.55 mg/mL; ED50 [10]: 4 mg/kg; ED50 [14]: 6 mg/kg |
| Cl.NC1CCN(c2cc3c(cc2F)c(=O)c(C(=O)O)cn3C2CC2)C1.O (stereo not drawn) | 0.1 | 3 | – | 0.1 | 0.1 | 0.025 | 0.025 | 11 | – | 0.1 | 4 | 0.1 | 0.1 | 0.5 | 0.05 | 0.2 | 43 | 0.025 | – | 97 | ED50 [10]: 5 mg/kg; ED50 [14]: 49 mg/kg |
| Cl.Nc1c(F)c(N2CC[C@H](N)C2)c(F)c2c1c(=O)c(C(=O)O)cn2C1CC1.O | 0.025 | 1.2 | 50 | 0.025 | 0.025 | 0.003 | 0.003 | 5.5 | 250 | 0.006 | 6 | 0.013 | 0.1 | 0.4 | 0.013 | 0.006 | 10 | 0.003 | 2500 | 18 | solubility [3]: 2300 µg/mL |
| Cl.NCC(=O)NC1CCN(c2c(F)c(N)c3c(=O)c(C(=O)O)cn(C4CC4)c3c2F)C1.O (stereo not drawn) | 1.6 | 1 | 70 | 0.4 | 0.4 | 0.1 | 0.2 | 8.1 | 3500 | 0.4 | 16 | 0.2 | 5 | 0.4 | 0.4 | 0.4 | 29 | 0.2 | 17000 | 36 | solubility [3]: 69000 µg/mL |
| Cl.N[C@@H](Cc1ccccc1)C(=O)NC1CCN(c2cc3c(cc2F)c(=O)c(C(=O)O)cn3C2CC2)C1.O (stereo partly drawn) | 6.3 | 5 | 300 | 0.4 | 3.1 | 0.2 | 0.8 | – | 9200 | 0.4 | 5 | 0.4 | 25 | 1 | 3.1 | 0.8 | > 50 | 0.8 | 44000 | – | solubility [3]: 66000 µg/mL |
| C[C@H](N)C(=O)NC1CCN(c2cc3c(cc2F)c(=O)c(C(=O)O)cn3C2CC2)C1.Cl.O (stereo partly drawn) | 1.6 | 5 | 270 | 1.6 | 1.6 | 0.4 | 0.8 | 5 | > 100000 | 0.4 | 13 | 0.4 | 1 | 0.5 | 0.8 | 3.1 | > 100 | 0.4 | > 100000 | > 100 | solubility [3]: > 100000 µg/mL |
| C[C@H](N)C(=O)N[C@@H]1CCN(c2c(F)c(N)c3c(=O)c(C(=O)O)cn(C4CC4)c3c2F)C1.Cl.O | 3.1 | 2.2 | 40 | 0.4 | 1.6 | 0.025 | 0.8 | 6.3 | 3200 | 0.2 | 7.7 | 0.2 | 5 | 0.5 | 0.8 | 0.4 | 18 | 0.4 | 21000 | 20 | solubility [3]: 71000 µg/mL |
| C[C@H](N)C(=O)N[C@@H]1CCN(c2nc3c(cc2F)c(=O)c(C(=O)O)cn3C2CC2)C1.Cl.O | 6.3 | 2 | 70 | 3.1 | 3.1 | 0.8 | 0.8 | 32 | > 200000 | 1.6 | 28 | 0.8 | 1 | 0.5 | 3.1 | 3.1 | 40 | 1.6 | > 200000 | 49 | solubility [3]: > 200000 µg/mL |

Source: ChEMBL document CHEMBL1126036, “Quinolone antibacterial agents. Synthesis and structure-activity relationships of a series of amino acid prodrugs of racemic and chiral 7-(3-amino-1-pyrrolidinyl)quinolones. Highly soluble quinolone prodrugs with in vivo pseudomonas activity” (J Med Chem, 1992)
